Reference: PMC4201501 (Journal of chromatography. B, Analytical technologies in …, 2014)
Where two headings read alike, the source gives them in different places. Each block holds one compound with its values, some of them ahead of it.

How the values were obtained:
[1] = tested on: human breast and pancreatic cancers; settings: cited from earlier work
[2] = Stability of SP-141 in mouse plasma; format: in vitro ADME; settings: for percentage of intact compound remaining after three freeze-thaw cycles: three freeze-thaw cycles (-20°C/room temperature)
[3] = Autosampler stability of extracted plasma samples; format: physicochemical, mouse; settings: extracted plasma sample, 4°C, 36 h
How it was run: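 Extracted mouse-plasma QC samples (1.94, 81.0, 129.6 ng/mL; IS 16.2 ng/mL) were prepared by n-hexane–dichloromethane–2-propanol (20:10:1) extraction, dried under nitrogen at 40°C, and reconstituted in ACN–water 50:50. They were injected immediately (time 0), then re-injected after 36 h at 4°C in the autosampler. Quantitation was by C18 gradient LC–positive ESI MRM, as percentage of intact compound versus time 0.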

[4] = Stability of stock solutions at room temperature; format: physicochemical; settings: stock solution in acetonitrile, room temperature (25°C), at least 24 h
How it was run: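 Primary stock solutions (10 mM in acetonitrile) of test compound and internal standard were held at room temperature (25°C) for 6, 12 and 24 h before analysis.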

[5] = format: in vivo, CD-1 mice; settings: CD-1, mouse, plasma, 40 mg/kg
[6] = tested on: MDM2 protein; settings: cited from earlier work

percentage of intact compound remaining after three freeze-thaw cycles ([2]; 1.94 ng/mL): 96.4% ± 0.6% | percentage of intact compound remaining after three freeze-thaw cycles ([2]; 81.0 ng/mL): 96.2% ± 2.4% | percentage of intact compound remaining after three freeze-thaw cycles ([2]; 129.6 ng/mL): 99.3% ± 2.5% | compound remained intact after 24-h storage ([2]; 4°C, 24 h, all QC concentrations): more than 95.3% | stability in plasma at room temperature ([2]; 25°C, up to 24 h, prior to extraction): relatively stable | compound remaining after 24-h incubation ([2]; 37°C, 24 h, all QC concentrations): more than 83.0% | intact drug remained after storage for 4 weeks ([2]; −80°C, 4 weeks, all concentrations tested): more than 92.2% | percentage of intact compound in the autosampler ([3]; 1.94 ng/mL): 96.3% ± 2.7% | percentage of intact compound in the autosampler ([3]; 81.0 ng/mL): 98.5% ± 3.1% | percentage of intact compound in the autosampler ([3]; 129.6 ng/mL): 96.8% ± 0.6% | stability of stock solution [4]: stable | AUC(0-inf) ([5]; ip): 13200 ng·h/mL | AUC(0-t) ([5]; ip): 12600 ng·h/mL | Cmax ([5]; ip): 4420 ng/mL | Tmax ([5]; ip): 10 min | concentration at 10 min ([5]; ip): 4420 ng/mL | concentration at 24 h ([5]; ip): < 150 ng/mL | half-life ([5]; ip): 107 min | AUC(0-inf) ([5]; iv): 8540 ng·h/mL | AUC(0-t) ([5]; iv): 8340 ng·h/mL | Cmax ([5]; iv): 5530 ng/mL | concentration at 5 min ([5]; iv): 5530 ng/mL | concentration at 24 h ([5]; iv): < 20 ng/mL | half-life ([5]; iv): 58.8 min
SMILES: COc1ccc2[nH]c3c(-c4cccc5ccccc45)nccc3c2c1 [SP-141, 6-methoxy-1-(naphthalen-1-yl)-9H-pyrido[3,4-b]indole]
potency against human breast and pancreatic cancers [1]: high potency | toxicity at doses leading to tumor regression [1]: without any observable toxicity | binding to the MDM2 protein [6]: directly binds

stability of stock solution [4]: stable
SMILES: COc1ccc2c(c1)[nH]c1c(-c3ccc4ccccc4c3)nccc12 [SP-157, 7-methoxy-1-(naphthalen-2-yl)-9H-pyrido[3,4-b]indole, reference compound]
